Experimental data from ChEMBL document CHEMBL5108071, “Potent and Specific Activators for Mitochondrial Sirtuins Sirt3 and Sirt5” (J Med Chem, 2022).
Values belong to the compound of their own block, whether it stands above or below them. Active and inactive are the calls of the source. No cut-off for these calls is given here.

How the values were obtained:
[1] = target: NAD-dependent protein deacylase sirtuin-5, mitochondrial (Homo sapiens) (UniProt Q9NXA8); experiment: Activation of N-terminal his-tagged human SIRT5 (34 to 302 residues) expressed in Escherichia coli assessed as fold activation at 100 uM using CPS1-succ537 as substrate in presence of NAD+; conditions: filed as activator
How it was run: (§1)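 Coupled enzymatic deacylation assay (nicotinamidase/GDH-coupled, continuous): 1.5 μM recombinant Sirtuin (expressed in E. coli, Ni-NTA purified, tag removed, size-exclusion purified) with 50 μM substrate peptide and 100 μM NAD+, without or with 10 μM or 100 μM 1,4-DHP, 5% final DMSO. Activity expressed relative to no-compound control.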

[2] = target: NAD-dependent protein deacylase sirtuin-5, mitochondrial (Homo sapiens) (UniProt Q9NXA8); experiment: Activation of N-terminal his-tagged human SIRT5 (34 to 302 residues) expressed in Escherichia coli assessed as fold activation at 10 uM using CPS1-succ537 as substrate in presence of NAD+; conditions: filed as activator; how it was run: as §1
[3] = target: T1, NAD-dependent protein deacetylase sirtuin-1 (Homo sapiens) (UniProt Q96EB6); experiment: Activation of N-terminal his-tagged human SIRT1 expressed in Escherichia coli at 10 to 100 uM using p53-acK381 as substrate in presence of NAD+; conditions: filed as activator, dose 10-100 µM
T1 sequence (whole entry): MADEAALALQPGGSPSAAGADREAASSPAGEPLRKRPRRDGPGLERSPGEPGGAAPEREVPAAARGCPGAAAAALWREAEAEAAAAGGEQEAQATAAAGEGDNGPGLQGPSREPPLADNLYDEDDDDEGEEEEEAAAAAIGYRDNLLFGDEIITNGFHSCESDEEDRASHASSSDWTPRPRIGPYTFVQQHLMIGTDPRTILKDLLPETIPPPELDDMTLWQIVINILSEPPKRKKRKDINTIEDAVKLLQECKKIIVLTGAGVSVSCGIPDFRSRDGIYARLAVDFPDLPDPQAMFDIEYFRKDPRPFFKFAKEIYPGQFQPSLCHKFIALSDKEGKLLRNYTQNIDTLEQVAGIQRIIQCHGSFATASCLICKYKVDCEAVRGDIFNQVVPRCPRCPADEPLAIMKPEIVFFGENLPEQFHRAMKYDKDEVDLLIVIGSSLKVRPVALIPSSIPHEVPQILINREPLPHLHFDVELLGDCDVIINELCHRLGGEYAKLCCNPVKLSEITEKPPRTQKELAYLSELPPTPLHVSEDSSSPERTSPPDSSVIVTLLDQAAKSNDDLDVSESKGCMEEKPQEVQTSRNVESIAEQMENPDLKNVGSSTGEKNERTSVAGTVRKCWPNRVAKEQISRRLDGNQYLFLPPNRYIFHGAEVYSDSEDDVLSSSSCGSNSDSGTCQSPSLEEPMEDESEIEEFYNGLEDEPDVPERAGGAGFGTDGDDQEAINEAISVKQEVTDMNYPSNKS
How it was run: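 Compound titration in the nicotinamidase/GDH-coupled deacylation assay. 1.5 μM recombinant Sirt1 (E. coli-expressed, Ni-NTA purified, tag removed, size-exclusion purified) was used with 50 μM p53-acK381 peptide and 100 μM NAD+. 1,4-DHP was added at the indicated concentrations in 5% final DMSO.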

[4] = target: NAD-dependent protein deacylase sirtuin-5, mitochondrial (Homo sapiens) (UniProt Q9NXA8); experiment: Activation of N-terminal his-tagged human SIRT5 (34 to 302 residues) expressed in Escherichia coli assessed as fold activation at 10 to 100 uM using CPS1-succ537 as substrate in presence of NAD+; conditions: filed as activator, dose 10-100 µM; how it was run: as §1
[5] = target: T1, NAD-dependent protein deacetylase sirtuin-1 (Homo sapiens); experiment: Activation of N-terminal his-tagged human SIRT1 expressed in Escherichia coli assessed as fold activation at 10 to 100 uM using p53-acK381 as substrate in presence of NAD+; conditions: filed as activator, dose 10-100 µM; how it was run: as §1
[6] = target: T1, NAD-dependent protein deacetylase sirtuin-1 (Homo sapiens); experiment: Activation of N-terminal his-tagged human SIRT1 expressed in Escherichia coli assessed as fold activation at 100 uM using p53-acK381 as substrate in presence of NAD+; conditions: filed as activator; how it was run: as §1
[7] = target: T2, NAD-dependent protein deacetylase sirtuin-2 (Homo sapiens) (UniProt Q8IXJ6); experiment: Activation of N-terminal SUMO-tagged human SIRT2 (43 to 356 residues) expressed in Escherichia coli assessed as deacetylation of substrate at 100 uM using acetylated alpha tubulin-K2 as substrate in presence of NAD+; conditions: filed as activator; how it was run: as §1
T2 sequence (whole entry): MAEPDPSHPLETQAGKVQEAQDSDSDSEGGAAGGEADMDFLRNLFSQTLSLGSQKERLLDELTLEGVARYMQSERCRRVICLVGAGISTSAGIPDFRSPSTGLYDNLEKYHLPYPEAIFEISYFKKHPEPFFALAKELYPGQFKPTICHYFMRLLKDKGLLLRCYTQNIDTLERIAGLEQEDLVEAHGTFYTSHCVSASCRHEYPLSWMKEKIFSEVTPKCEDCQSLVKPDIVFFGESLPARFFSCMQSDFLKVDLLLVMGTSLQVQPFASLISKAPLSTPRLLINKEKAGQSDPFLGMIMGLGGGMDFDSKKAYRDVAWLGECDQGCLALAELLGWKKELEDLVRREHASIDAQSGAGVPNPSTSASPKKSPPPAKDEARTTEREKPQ

Sequence of NAD-dependent protein deacylase sirtuin-5, mitochondrial (Homo sapiens) (Q9NXA8 37-310 limits assumed): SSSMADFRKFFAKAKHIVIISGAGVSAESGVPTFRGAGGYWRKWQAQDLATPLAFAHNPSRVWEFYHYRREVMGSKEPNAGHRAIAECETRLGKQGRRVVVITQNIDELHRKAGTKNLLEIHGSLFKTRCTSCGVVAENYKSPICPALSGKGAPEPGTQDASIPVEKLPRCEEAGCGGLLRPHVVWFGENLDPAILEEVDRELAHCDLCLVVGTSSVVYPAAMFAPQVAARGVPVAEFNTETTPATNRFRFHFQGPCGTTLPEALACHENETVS

fold change (FC) [1]: 2 | fold change (FC) [2]: 1.2
SMILES: CCOC(=O)C1=CN(C(=O)c2cnccn2)C=C(C(=O)OCC)C1c1ccccc1

Activity [3]: Active
SMILES: CCOC(=O)C1=CN(Cc2cc(OC)c(OC)c(OC)c2)C=C(C(=O)OCC)C1c1cnc2ccccc2c1

fold change (FC) [1]: 2
SMILES: CCOC(=O)C1=CN(Cc2ccccc2)C=C(C(=O)OCC)C1c1cc2ccccc2s1

fold change (FC) [4]: 3 | Activity [3]: Active
SMILES: CCOC(=O)C1=CN(C(=O)c2ccccc2)C=C(C(=O)OCC)C1c1ccoc1

fold change (FC) [2]: 1.2 | fold change (FC) [5]: 1.5
SMILES: CCOC(=O)C1=CN(C(=O)c2ccccc2)C=C(C(=O)OCC)C1c1ccc(OC)cc1

fold change (FC) [5]: 1.5
SMILES: CCOC(=O)C1=CN(C(=O)c2ccc3ccccc3c2)C=C(C(=O)OCC)C1c1ccccc1

fold change (FC) [1]: 2 | fold change (FC) [2]: 1.2
SMILES: CCOC(=O)C1=CN(C(=O)c2ccccc2)C=C(C(=O)OCC)C1c1cccc(OC)c1

Activity [3]: Active
SMILES: CCOC(=O)C1=CN(C(=O)c2cc(OC)c(OC)c(OC)c2)C=C(C(=O)OCC)C1c1cccc(Cl)c1

fold change (FC) [1]: 2
SMILES: CCOC(=O)C1=CN(Cc2ccccc2)C=C(C(=O)OCC)C1c1ccc(-c2ccccc2)cc1

fold change (FC) [6]: 2.5 | fold change (FC) [4]: 2
SMILES: CCOC(=O)C1=CN(C(=O)c2cc(OC)c(OC)c(OC)c2)C=C(C(=O)OCC)C1c1ccc(CN2CCN(C)CC2)cc1

Activity [3]: Active
SMILES: CCOC(=O)C1=CN(Cc2cc(OC)c(OC)c(OC)c2)C=C(C(=O)OCC)C1c1ccccc1

Activity [3]: Active
SMILES: CCOC(=O)C1=CN(C(=O)c2cc(OC)c(OC)c(OC)c2)C=C(C(=O)OCC)C1c1cccc(C)c1

fold change (FC) [4]: 2
SMILES: CCOC(=O)C1=CN(C(=O)c2ccccc2)C=C(C(=O)OCC)C1c1ccco1

fold change (FC) [6]: 2.5
SMILES: CCOC(=O)C1=CN(C(=O)c2cc(OC)c(OC)c(OC)c2)C=C(C(=O)OCC)C1c1ccsc1

fold change (FC) [1]: 2
SMILES: CCOC(=O)C1=CN(C(=O)c2cccc3ccccc23)C=C(C(=O)OCC)C1c1ccccc1

fold change (FC) [5]: 1.5
SMILES: CCOC(=O)C1=CN(Cc2ccccc2)C=C(C(=O)OCC)C1c1ccsc1

fold change (FC) [1]: 2 | fold change (FC) [2]: 1.2
SMILES: CCOC(=O)C1=CN(C(=O)c2ccccc2)C=C(C(=O)OCC)C1c1ccc(Cl)cc1

Activity [3]: Active
SMILES: CCOC(=O)C1=CN(C(=O)c2cc(OC)c(OC)c(OC)c2)C=C(C(=O)OCC)C1c1cccc(F)c1

fold change (FC) [6]: 2.5 | Activity [7]: Active | fold change (FC) [4]: 2
SMILES: CCOC(=O)C1=CN(C(=O)c2cc(OC)c(OC)c(OC)c2)C=C(C(=O)OCC)C1c1ccoc1

fold change (FC) [1]: 2 | fold change (FC) [2]: 1.2
SMILES: CCOC(=O)C1=CN(Cc2ccccc2)C=C(C(=O)OCC)C1c1ccc2ccccc2c1

fold change (FC) [1]: 2
SMILES: CCOC(=O)C1=CN(Cc2ccccc2)C=C(C(=O)OCC)C1c1cccc2ccccc12

fold change (FC) [6]: 2.5 | Activity [7]: Active | fold change (FC) [4]: 2
SMILES: CCOC(=O)C1=CN(C(=O)c2cc(OC)c(OC)c(OC)c2)C=C(C(=O)OCC)C1c1ccco1

fold change (FC) [1]: 2
SMILES: CCOC(=O)C1=CN(C(=O)c2ccccc2)C=C(C(=O)OCC)C1c1ccccc1Cl

fold change (FC) [1]: 2 | fold change (FC) [2]: 1.2 | fold change (FC) [5]: 1.5
SMILES: CCOC(=O)C1=CN(C(=O)c2cnc3ccccc3n2)C=C(C(=O)OCC)C1c1ccccc1

fold change (FC) [1]: 2
SMILES: CCOC(=O)C1=CN(C(=O)c2ccccc2)C=C(C(=O)OCC)C1c1ccccc1OC

fold change (FC) [1]: 2
SMILES: CCOC(=O)C1=CN(C(=O)c2ccccc2)C=C(C(=O)OCC)C1c1ccc(C)cc1

fold change (FC) [5]: 1.5
SMILES: CCOC(=O)C1=CN(Cc2ccccc2)C=C(C(=O)OCC)C1c1ccco1
